Assay results from paper PMC6429430 (ACS Chemical Neuroscience, 2018).
Like-named read-outs stand apart in the source and are kept apart here.

Experiments:
[1] = target: T1, HDAC11 (Homo sapiens, UniProt Q96DB2); test: Recombinant HDAC isoform biochemical assay
T1 sequence (Q96DB2 1-347): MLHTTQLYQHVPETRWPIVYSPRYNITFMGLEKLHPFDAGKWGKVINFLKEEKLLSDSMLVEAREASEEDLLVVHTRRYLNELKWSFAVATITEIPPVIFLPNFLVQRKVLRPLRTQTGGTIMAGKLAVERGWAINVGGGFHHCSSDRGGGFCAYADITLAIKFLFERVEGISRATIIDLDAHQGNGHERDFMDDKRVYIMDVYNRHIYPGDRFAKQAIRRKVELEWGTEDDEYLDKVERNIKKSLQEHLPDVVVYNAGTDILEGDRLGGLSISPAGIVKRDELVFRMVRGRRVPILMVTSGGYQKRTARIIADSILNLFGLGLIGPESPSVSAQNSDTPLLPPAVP

[2] = system: human myeloid progenitors; test: Colony forming cell; format: cell-based; conditions: human bone marrow cells, 14 days in culture
Outline: (§1)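 Normal human bone marrow light-density cells, thawed rapidly and washed in IMDM + 10% FBS, were plated at 2.0 × 10^4 cells per culture. Medium was semisolid methylcellulose with rhIL-3 10 ng/mL, rhGM-CSF 10 ng/mL, rhSCF 50 ng/mL and Epo 3 U/mL. Compound was added at final 10, 2 and 0.4 μM, with 0.1% DMSO solvent control and 5-FU (1.0, 0.1, 0.01 μg/mL) as positive control. After 14 days, erythroid (CFU-E, BFU-E) and myeloid (CFU-GM) colonies were scored microscopically. Three replicate cultures were compared with solvent control by two-tailed t test.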

[3] = system: human erythroid progenitors; test: Colony forming cell; format: cell-based; conditions: human bone marrow cells, 14 days in culture
Outline: as §1

[4] = system: dendritic spines in CA1 region of the dorsal hippocampus; test: Hippocampal dendritic spine density analysis; format: in vivo, mouse; conditions: WT mice
[5] = system: hippocampal LTP (Schaffer collateral-CA1); test: LTP in 5xFAD mice; format: in vivo, mouse; conditions: aged 5xFAD mice, 1 mg/kg po for 14 days
Outline: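 Aged 5xFAD mice on a C57BL/6J background (9–12 months) and age-matched WT mice were dosed by oral gavage once daily for 14 days (n = 8 per group). Hippocampal slices (350 μm) were held at room temperature for at least 1 h in oxygenated aCSF (pH 7.4), then perfused at 30 °C for 0.5 h in a multielectrode chamber. Schaffer collateral–CA1 LTP was recorded as normalised fEPSP slope over the last 10 min.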

[6] = Reported 2 week toxicity of CI-994 in dogs; format: in vivo, dog
[7] = rats, 1.5, 5, 15 mg/kg daily orally, 2 weeks; cited from earlier work
[8] = cited from earlier work

CC(=O)Nc1ccc(C(=O)Nc2ccccc2N)cc1 [CI-994]
IC50 [1]: > 30 µM
myeloid progenitors: % control at 10 μM [2]: 0 % control
erythroid progenitors: % control at 10 μM [3]: 0 % control
increase in total spine density ([4]; 1 mg/kg daily oral for 14 days, vs vehicle): 29%
dendritic spine density compared to vehicle-treated controls ([4]; oral daily 14 days, Rodin-A 1, 3, 6 mg/kg, CI-994 1 and 3 mg/kg): significant increases in spine density
effect on impaired LTP [5]: improves impaired LTP
safety margin ([6]; HED at reported dog NOAEL vs efficacious HED): 3.4 fold
NOAEL at 2 weeks ([6]; dog, in vivo, 0.5 mg/kg): 16.2 mg/kg
dose-limiting toxicity [7]: primarily bone marrow suppression
reported NOAEL in dogs ([8]; 2 weeks of daily dosing): 0.5 mg/kg
dose-limiting toxicity ([8]; dogs, 0.5, 2, 5 mg/kg daily, 2 weeks): primarily bone marrow suppression
day 12 AUC ([8]; male dogs, 2 mg/kg daily): 9.91 ng·h/mL
